# According to article PMC7928716 (Science Signaling, 2021):
# Square brackets hold non-standard residues; d marks the D form. Peptide text beside a SMILES is read from it. * marks the point of attachment. FITC = O=C1OC2(c3ccc(O)cc3Oc3cc(O)ccc32)c2ccc(NC(=S)*)cc21; pY = N[C@@H](Cc1ccc(OP(=O)(O)O)cc1)C(=O)O; pT = C[C@@H](OP(=O)(O)O)[C@H](N)C(=O)O; pS = N[C@@H](COP(=O)(O)O)C(=O)O
# Columns and labels:
# AP2 μ2 = target: T1, AP2 μ2 (Homo sapiens, UniProt Q96CW1); test: FP saturation; type: binding
# T1 sequence (Q96CW1 160-435): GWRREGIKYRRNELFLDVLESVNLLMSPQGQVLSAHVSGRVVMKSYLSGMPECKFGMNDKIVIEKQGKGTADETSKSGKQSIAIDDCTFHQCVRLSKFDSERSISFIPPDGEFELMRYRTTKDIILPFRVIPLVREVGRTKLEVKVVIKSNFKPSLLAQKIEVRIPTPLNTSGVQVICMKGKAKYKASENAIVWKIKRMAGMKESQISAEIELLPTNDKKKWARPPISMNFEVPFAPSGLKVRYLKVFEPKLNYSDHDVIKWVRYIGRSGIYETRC
# Method in brief: (§1)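 GST-tagged domains were expressed in E. coli BL21-Gold (DE3) (IPTG induction, 16 h at 18°C) and purified on glutathione beads. The tag was removed with thrombin, and domains were dialysed into 50 mM sodium phosphate pH 7.4 with 1 mM DTT. Probes were FITC-ATG9A4–14 (AP2 μ2) and FITC-SQSTM1335–344 (ATG8 domains). 5 nM labelled peptide was mixed with an equal volume of a protein dilution series at room temperature and read without preincubation. KD came from a quadratic fit, in technical triplicates.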
# GABARAP ATG8 [1] = target: T2, GABARAP ATG8 (Homo sapiens, UniProt O95166); test: FP saturation; type: binding
# T2 sequence (O95166 2-115): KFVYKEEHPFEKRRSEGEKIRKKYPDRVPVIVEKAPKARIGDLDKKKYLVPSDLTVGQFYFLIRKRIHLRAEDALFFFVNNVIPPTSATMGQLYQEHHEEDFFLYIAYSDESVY
# LYN SH2 = LYN SH2 (Homo sapiens, UniProt P07948); test: FP saturation; type: binding
# Sequence of LYN SH2 (P07948 127-234): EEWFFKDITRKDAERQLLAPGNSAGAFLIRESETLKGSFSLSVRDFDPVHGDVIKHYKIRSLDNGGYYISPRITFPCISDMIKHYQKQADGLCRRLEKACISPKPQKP
# Method in brief: (§2)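 The SH2 domain was expressed GST-tagged in E. coli. The tag was cleaved with HRV 3C and the protein dialysed into 50 mM sodium phosphate pH 7.4 with 1 mM DTT. KD came from a quadratic fit, in technical triplicates.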
# MAP1LC3A ATG8 [2] = target: T3, MAP1LC3A ATG8 (Homo sapiens, UniProt Q9H492); test: FP saturation; type: binding
# MAP1LC3B ATG8 [3] = target: T4, MAP1LC3B ATG8 (Homo sapiens, UniProt Q9GZQ8); test: FP saturation; type: binding
# Method in brief: as §1
# GABARAPL2 ATG8 [4] = target: T5, GABARAPL2 ATG8 (Homo sapiens, UniProt P60520); test: FP saturation; type: binding
# T5 sequence (P60520 2-115): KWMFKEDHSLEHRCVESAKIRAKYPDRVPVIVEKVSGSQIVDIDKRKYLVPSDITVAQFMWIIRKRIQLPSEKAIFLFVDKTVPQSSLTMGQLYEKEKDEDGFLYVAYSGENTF
# Method in brief: as §1
# NCK1 SH2 = NCK1 SH2 (Homo sapiens, UniProt P16333); test: FP saturation; type: binding
# FYN SH2 = FYN SH2 (Homo sapiens, UniProt P06241); test: FP saturation; type: binding
# Sequence of FYN SH2 (P06241 142-251): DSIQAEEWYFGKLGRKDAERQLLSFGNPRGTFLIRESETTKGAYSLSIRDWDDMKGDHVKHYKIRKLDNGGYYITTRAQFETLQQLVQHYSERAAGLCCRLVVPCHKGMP
# Method in brief: as §2
# IRS1 PTB = target: T6, IRS1 PTB (Homo sapiens, UniProt P35568); test: FP saturation; type: binding
# T6 sequence (P35568 157-267): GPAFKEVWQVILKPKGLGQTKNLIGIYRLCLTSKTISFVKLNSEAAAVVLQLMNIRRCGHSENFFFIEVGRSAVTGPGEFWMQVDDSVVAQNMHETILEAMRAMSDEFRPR
# Method in brief: (§3)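 Direct FP saturation used GST-tagged PTB domains (the talin entry is the PTB-like FERM lobe), expressed in E. coli at 18°C for 16 h. GST was removed with thrombin and the protein dialysed into 50 mM sodium phosphate pH 7.4 with 1 mM DTT. KD came from a quadratic fit, in technical triplicates.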
# DOK1 PTB = target: T7, DOK1 PTB (Homo sapiens, UniProt Q99704); test: FP saturation; type: binding
# T7 sequence (Q99704 151-256): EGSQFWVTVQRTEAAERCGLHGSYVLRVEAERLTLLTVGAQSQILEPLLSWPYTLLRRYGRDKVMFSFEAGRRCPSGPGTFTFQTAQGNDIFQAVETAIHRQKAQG
# Method in brief: as §3
# TLN2 PTB = TLN2 PTB (Homo sapiens, UniProt Q9Y4G6); test: FP saturation; type: binding
# Sequence of TLN2 PTB (Q9Y4G6 309-401): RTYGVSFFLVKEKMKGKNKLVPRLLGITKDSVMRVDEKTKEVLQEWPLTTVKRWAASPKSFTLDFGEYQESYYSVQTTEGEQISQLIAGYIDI
# Method in brief: as §3
# SNX17 FERM = target: T8, SNX17 FERM (Mus musculus, UniProt Q8BVL3); test: FP saturation; type: binding
# T8 sequence (Q8BVL3 109-388): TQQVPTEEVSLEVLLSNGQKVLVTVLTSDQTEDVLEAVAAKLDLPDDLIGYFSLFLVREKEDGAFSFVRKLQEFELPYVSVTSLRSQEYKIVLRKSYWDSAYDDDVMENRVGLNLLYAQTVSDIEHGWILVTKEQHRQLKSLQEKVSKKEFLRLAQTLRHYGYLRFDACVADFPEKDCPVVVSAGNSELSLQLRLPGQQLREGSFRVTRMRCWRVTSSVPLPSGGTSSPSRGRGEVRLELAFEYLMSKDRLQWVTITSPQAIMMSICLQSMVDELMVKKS
# Method in brief: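 The FERM domain was expressed GST-tagged in E. coli BL21-Gold (DE3) at 18°C. The tag was removed with TEV protease and the protein dialysed into 50 mM sodium phosphate pH 7.4 with 1 mM DTT. Direct FP used 5 nM FITC-labeled peptide with a protein dilution series at room temperature and no preincubation. KD came from a quadratic fit, in technical triplicates.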
# FRS2 PTB = target: T9, FRS2 PTB (Homo sapiens, UniProt Q8WU20); test: FP saturation; type: binding
# T9 sequence (Q8WU20 8-136): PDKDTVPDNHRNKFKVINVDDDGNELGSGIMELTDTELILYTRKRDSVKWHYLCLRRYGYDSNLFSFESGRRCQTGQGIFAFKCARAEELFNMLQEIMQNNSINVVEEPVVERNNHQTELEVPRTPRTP
# Method in brief: as §3
# SARS-CoV-2 = settings: study repurposing approved compounds; cited from earlier work
# MAP1LC3B ATG8 [5] = target: T4, MAP1LC3B ATG8; test: FP displacement of FITC-SQSTM1_335–344 from MAP1LC3B ATG8; type: binding
# Method in brief: (§4)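 GST-tagged ATG8 domains were expressed in E. coli BL21-Gold (DE3) with 1 mM IPTG at OD600 0.7 for 16 h at 18°C. They were glutathione-bead purified, thrombin-cleaved overnight at 4°C, and dialysed into 50 mM sodium phosphate pH 7.4 with 1 mM DTT. Domain level for displacement was set from FITC-SQSTM1 saturation curves. Unlabeled peptides were in phosphate buffer. FP was read at room temperature and KI calculated.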
# GABARAPL2 ATG8 [6] = target: T5, GABARAPL2 ATG8; test: FP displacement of FITC-SQSTM1_335–344 from GABARAPL2 ATG8; type: binding
# Method in brief: as §4
# MAP1LC3A ATG8 [7] = target: T3, MAP1LC3A ATG8; test: FP displacement of FITC-SQSTM1_335–344 from MAP1LC3A ATG8; type: binding
# Method in brief: as §4
# MAP1LC3C ATG8 = MAP1LC3C ATG8 (Homo sapiens, UniProt Q9BXW4); test: FP displacement of FITC-SQSTM1_335–344 from MAP1LC3C ATG8; type: binding
# Sequence of MAP1LC3C ATG8 (Q9BXW4 2-125): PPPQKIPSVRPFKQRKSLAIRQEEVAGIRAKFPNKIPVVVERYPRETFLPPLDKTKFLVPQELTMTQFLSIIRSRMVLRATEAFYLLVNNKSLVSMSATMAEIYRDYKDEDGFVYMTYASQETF
# Method in brief: as §4
# GABARAP ATG8 [8] = target: T2, GABARAP ATG8; test: FP displacement of FITC-SQSTM1_335–344 from GABARAP ATG8; type: binding
# Method in brief: as §4
Compound,Ki (MAP1LC3B ATG8 [5]) [µM],Ki (GABARAPL2 ATG8 [6]) [µM],Ki (MAP1LC3A ATG8 [7]) [µM],Ki (MAP1LC3C ATG8) [µM],other results
CC[C@H](C)[C@H](NC(=O)[C@H](CC(=O)O)NC(=O)[C@@H](NC(=O)[C@H](CO)NC(=O)[C@H](C)NC(=O)[C@H](Cc1ccc(O)cc1)NC(=O)[C@@H]1CCCN1C(=O)[C@H](CC(N)=O)NC(=O)[C@H](CCC(=O)O)NC(=O)CNC(=O)[C@H](CO)NC(=O)[C@H](CCCNC(=N)N)NC(=S)Nc1ccc2c(c1)C(=O)OC21c2ccc(O)cc2Oc2cc(O)ccc21)[C@@H](C)CC)C(=O)N[C@@H](CO)C(=O)N[C@@H](CCCCN)C(=O)NCC(=O)N[C@@H](CCC(=O)O)C(N)=O [ACE2_775–790 Unphos.] ({FITC}-RSGENPYASIDISKGE-NH2),,,,,Kd (AP2 μ2): ~60 µM; Kd (GABARAP ATG8 [1]): > 100 µM; Kd (LYN SH2): > 100 µM; Kd (MAP1LC3A ATG8 [2]): > 100 µM; Kd (MAP1LC3B ATG8 [3]): > 100 µM; Kd (GABARAPL2 ATG8 [4]): > 100 µM; Kd (NCK1 SH2): > 100 µM; Kd (FYN SH2): > 100 µM
C[C@@H](O)[C@H](NC(=O)[C@H](CC(N)=O)NC(=O)[C@H](CCC(N)=O)NC(=O)[C@H](Cc1ccccc1)NC(=O)CNC(=O)[C@@H]1CCCN1C(=O)[C@H](CC(N)=O)NC(=O)[C@H](CC(N)=O)NC(=O)[C@H](CCC(=O)O)NC(=O)CNC(=O)[C@H](CCCCN)NC(=O)[C@H](CO)NC(=S)Nc1ccc2c(c1)C(=O)OC21c2ccc(O)cc2Oc2cc(O)ccc21)C(N)=O [ACE2_787–798] ({FITC}-SKGENNPGFQNT-NH2),,,,,Kd (IRS1 PTB): > 100 µM; Kd (DOK1 PTB): > 100 µM; Kd (TLN2 PTB): > 100 µM; Kd (SNX17 FERM): ~100 µM; Kd (FRS2 PTB): > 100 µM
Cc1cccc(/C=N/Nc2cc(N3CCOCC3)nc(OCCc3ccccn3)n2)c1 [apilimod],,,,,inhibition of viral replication (SARS-CoV-2): potent inhibitor of viral replication
CC[C@H](C)[C@H](NC(=O)[C@H](CC(N)=O)NC(=O)[C@@H](NC(=O)[C@H](Cc1ccccc1)NC(=O)[C@@H](NC(=O)[C@H](COP(=O)(O)O)NC(=O)[C@@H](NC(=O)[C@H](C)NC(=O)[C@H](CCC(=O)O)NC(=O)[C@H](CCCCN)NC(C)=O)[C@@H](C)O)[C@@H](C)O)[C@@H](C)O)C(=O)N[C@H](C(=O)N[C@@H](Cc1ccc(O)cc1)C(=O)N[C@@H](CCCNC(=N)N)C(=O)NCC(N)=O)[C@@H](C)O [pSer^778] (Ac-KEAT[pS]TFTNITYRG-NH2),> 100,80 ± 5,29.4 ± 0.5,16.1 ± 0.5,
CC[C@H](C)[C@H](NC(=O)[C@H](CC(N)=O)NC(=O)[C@@H](NC(=O)[C@H](Cc1ccccc1)NC(=O)[C@@H](NC(=O)[C@H](CO)NC(=O)[C@@H](NC(=O)[C@H](C)NC(=O)[C@H](CCC(=O)O)NC(=O)[C@H](CCCCN)NC(C)=O)[C@@H](C)OP(=O)(O)O)[C@@H](C)O)[C@@H](C)O)C(=O)N[C@H](C(=O)N[C@@H](Cc1ccc(O)cc1)C(=O)N[C@@H](CCCNC(=N)N)C(=O)NCC(N)=O)[C@@H](C)O [pThr^777] (Ac-KEA[pT]STFTNITYRG-NH2),> 100,,> 100,73 ± 4,Ki (GABARAP ATG8 [8]): 47 ± 3 µM
CC[C@H](C)[C@H](NC(=O)[C@H](CC(N)=O)NC(=O)[C@@H](NC(=O)[C@H](Cc1ccccc1)NC(=O)[C@@H](NC(=O)[C@H](CO)NC(=O)[C@@H](NC(=O)[C@H](C)NC(=O)[C@H](CCC(=O)O)NC(=O)[C@H](CCCCN)NC(C)=O)[C@@H](C)O)[C@@H](C)OP(=O)(O)O)[C@@H](C)O)C(=O)N[C@H](C(=O)N[C@@H](Cc1ccc(OP(=O)(O)O)cc1)C(=O)N[C@@H](CCCNC(=N)N)C(=O)NCC(N)=O)[C@@H](C)O [pThr^779/pTyr^785] (Ac-KEATS[pT]FTNIT[pY]RG-NH2),15 ± 1,,8.5 ± 0.5,8 ± 2,Ki (GABARAP ATG8 [8]): 17.8 ± 0.8 µM
CC[C@H](C)[C@H](NC(=O)[C@H](CC(N)=O)NC(=O)[C@@H](NC(=O)[C@H](Cc1ccccc1)NC(=O)[C@@H](NC(=O)[C@H](CO)NC(=O)[C@@H](NC(=O)[C@H](C)NC(=O)[C@H](CCC(=O)O)NC(=O)[C@H](CCCCN)NC(C)=O)[C@@H](C)O)[C@@H](C)OP(=O)(O)O)[C@@H](C)O)C(=O)N[C@H](C(=O)N[C@@H](Cc1ccc(O)cc1)C(=O)N[C@@H](CCCNC(=N)N)C(=O)NCC(N)=O)[C@@H](C)O [pThr^779] (Ac-KEATS[pT]FTNITYRG-NH2),> 100,> 100,> 100,82 ± 3,
CC[C@H](C)[C@H](NC(=O)[C@H](CC(N)=O)NC(=O)[C@@H](NC(=O)[C@H](Cc1ccccc1)NC(=O)[C@@H](NC(=O)[C@H](CO)NC(=O)[C@@H](NC(=O)[C@H](C)NC(=O)[C@H](CCC(=O)O)NC(=O)[C@H](CCCCN)NC(C)=O)[C@@H](C)O)[C@@H](C)O)[C@@H](C)O)C(=O)N[C@H](C(=O)N[C@@H](Cc1ccc(OP(=O)(O)O)cc1)C(=O)N[C@@H](CCCNC(=N)N)C(=O)NCC(N)=O)[C@@H](C)O [pTyr^785] (Ac-KEATSTFTNIT[pY]RG-NH2),81 ± 2,89 ± 12,38 ± 2,83 ± 4,
